Yeast growth inh: chemicals that inhibit yeast BB579 growth in restrictive medium (lifespan-shortening candidates) | 0.51% of 140,000 active | S. cerevisiae BB579 growth, OD615, 48 h | inhibition, % at 10 µM;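 active = inhibition above a set limit, 3 SD over the mean compound inhibition, cut at about 44% in these data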
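System: Saccharomyces cerevisiae DeaD strain BB579, replicative lifespan model yeast | Buffer or medium: Restrictive glucose-based CSMM-D medium | Times: 4 h preincubation and 48 h exposure at 30 °C | Detection: OD615 turbidity measurement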
RAM inhibit: yeast RAM network inhibition; S. cerevisiae dse1pr::URA3 reporter, 5-FOA growth OD615, 2 d; analog-sensitive cbk1-as2 kinase mutant strain; inhibition, % at 50 µM; 1.8% of 190,000 active; AID 868;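 active = inhibition above a set limit, 3 SD over mean compound inhibition, cut at about 8.4% in these data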;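 note: inhibition rescues growth on 5-FOA so higher OD means more RAM inhibition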
Yeast life ext: extends the lifespan of yeast; AID 775; S. cerevisiae growth with nicotinamide, OD615; deaD strain in restrictive glucose medium; inhibition of the nicotinamide effect, % at 10 µM; 0.68% of 130,000 active;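 active = inhibition above a set limit, placed 3 SD over the median of all compounds, cut at about 26% in these data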
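Measured by: optical density (absorbance) at 615 nm; System: modified budding yeast, DeaD strain; Medium: restrictive CSMM-D dextrose medium; Timing: 4 h preincubation then 48 h treatment at 30 °C.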
Insulin prom inh: TRM-6 insulin promoter activity inhibition; TRM-6 cells, insulin promoter-eGFP reporter, imaging; reporter expression induced with tamoxifen; inhibition, % at 2 µM; 0.9% of 130,000 active;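 active = inhibition above the mean plus 3 SD, with well images judged a real hit on visual review, cut at about 60% in these data, passing the limit was not always enough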
Measles CPE: protection of cells from measles virus | protection (pct of control), % at 4 µM | 1.5% of 140,000 active | Measles virus-infected cells, CPE protection, absorbance; in the data active = protection mostly above about 24%, no sharp cut-off; inactive = mostly below about 26%
Mdm2 ligase inh: inhibitors of human Mdm2 E3 ubiquitin ligase. Q00987. cell-based MDM2 ubiquitination luciferase reporter, 2 h; 0 = plate control, 100 = twice control, blank-subtracted. signal enhancement, % at 5 µM. 0.11% of 210,000 active;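 active = signal enhancement of 30% or more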;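 note: luminescence tracks abundance of the self-degrading MDM2-luciferase fusion protein; higher signal means inhibition of MDM2 E3 ligase activity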
Target sequence (Q00987 whole entry, looked up, the tested form may be a part): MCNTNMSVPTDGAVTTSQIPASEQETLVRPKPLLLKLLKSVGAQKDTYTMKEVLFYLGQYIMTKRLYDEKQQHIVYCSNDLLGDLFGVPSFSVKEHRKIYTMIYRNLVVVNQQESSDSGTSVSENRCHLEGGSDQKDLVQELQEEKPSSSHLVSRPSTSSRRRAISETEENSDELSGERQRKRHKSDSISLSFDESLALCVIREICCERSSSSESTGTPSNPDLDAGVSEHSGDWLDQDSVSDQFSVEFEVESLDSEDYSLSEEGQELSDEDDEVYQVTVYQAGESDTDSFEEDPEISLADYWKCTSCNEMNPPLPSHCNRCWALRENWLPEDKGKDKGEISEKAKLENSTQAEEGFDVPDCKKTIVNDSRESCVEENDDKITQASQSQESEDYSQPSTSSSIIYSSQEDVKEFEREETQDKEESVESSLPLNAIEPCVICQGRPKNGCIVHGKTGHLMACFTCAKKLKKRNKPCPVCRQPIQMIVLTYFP
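Material: stable MDM2–luciferase fusion reporter cells / Quantity: 2000 cells/well / Dosing: single 5 µM compound dose, 0.2% final DMSO / Buffer or medium: DMEM / Schedule: 4 h cell settling then 2 h compound exposure, 37 °C / Detection: luminescence with SteadyLite reagent, 15 min at room temperature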
Large screens that a line does not name were inactive. Only some compounds are listed: those with a hit (about 4% of all), similar ones and a draw of the others.

Cc1nnc(NC(=O)Nc2cccc(Cl)c2)s1	none
COc1ccc(C(=O)NC(C(=O)NCC2CCCO2)C(C)C)cc1 (stereo not given)	Insulin prom inh 81.8 (no result: Yeast growth inh, Yeast life ext, Measles CPE)
O=C(CCC(=O)c1cccs1)NC(c1ccccc1)c1ccccc1	none
COc1ccc(NC(=O)CCC2CCCCC2)cc1S(=O)(=O)N1CCCCC1	none (no result: Insulin prom inh)
COc1cccc(/C=N/N2CCN(C)CC2)c1	Insulin prom inh 72.7
C=CCN(c1cccc(C(F)(F)F)c1)S(=O)(=O)c1cccc(C(=O)OCC(=O)NC)c1	none (no result: Insulin prom inh)
COCCN(CCOC)S(=O)(=O)c1ccc(C(=O)Nc2nc(-c3ccccc3)c(C(=O)c3ccccc3)s2)cc1	none
O=C(NC(=S)N1CCCc2ccccc21)c1ccc(Cl)cc1	none
Nc1cc(=O)[nH]c(=S)n1-c1cccc(C(F)(F)F)c1	Insulin prom inh 60
COc1ccc(/C=N/N2CCN(C)CC2)cc1O	Measles CPE 27.6
CCCCOc1ccc2c(C)cc(=O)oc2c1OCCCC	RAM inhibit 8.8 (no result: Yeast life ext)
O=C(OCc1ccc([N+](=O)[O-])cc1)C1CCN(S(=O)(=O)c2ccccc2)CC1	RAM inhibit 9.1
COc1cc(-c2nnc(-c3cc(OC)c(OC)c(OC)c3)o2)cc(OC)c1OC	none (no result: Yeast life ext)
COc1ccc2[nH]c3c(NCCC4=CCCCC4)ncnc3c2c1	Insulin prom inh 65.0 (no result: Yeast growth inh, Yeast life ext, Measles CPE)
O=C(c1ccco1)N1CCN(C(=O)C(Cc2ccccc2)NS(=O)(=O)c2cccs2)CC1 (stereo not given)	none (no result: Insulin prom inh)
COc1ccc(CNC(=O)c2cc(-c3ccccc3OC)on2)cc1	RAM inhibit 8.6 (no result: Insulin prom inh)
CCn1c(NC(=O)Nc2ccccc2OC)nc2ccccc21	none
Cc1cc(NC(=O)CSc2ccc(-c3ccc(F)cc3)nn2)no1	none (no result: Yeast growth inh, Yeast life ext, Measles CPE)
O=[N+]([O-])c1ccccc1OCc1nc(-c2cccs2)no1	none (no result: Yeast growth inh, Yeast life ext, Measles CPE)
Nc1nnc(Sc2ncccc2[N+](=O)[O-])s1	none (no result: Yeast growth inh, Yeast life ext, Measles CPE)
Cc1ccc(-c2csc3ncnc(NS(=O)(=O)c4ccc(Cl)cc4)c23)cc1	RAM inhibit 9.2 (no result: Insulin prom inh)
Cc1ccc(NC(=S)NNC(=O)c2nn(C)c(C)c2Cl)cc1	Measles CPE 102.0
Cc1ccccc1N(C)S(=O)(=O)c1ccc2[nH]cc(C(=O)NCC3CCCO3)c(=O)c2c1 (stereo not given)	none
O=C(CSc1nnnn1-c1cccc2ccccc12)NC(C(=O)O)(c1ccccc1)c1ccccc1	RAM inhibit 8.8 (no result: Yeast growth inh, Yeast life ext, Insulin prom inh, Measles CPE)
CC1CCN(C(=O)c2ccccc2NC(=O)c2cccc(S(=O)(=O)N3CCOCC3)c2)CC1	none (no result: Insulin prom inh)
CC(Oc1ccc(Cl)cc1)C(=O)N/N=C/c1ccsc1 (stereo not given)	none (no result: Mdm2 ligase inh)
CC1(C)CC(=O)c2sc(NS(C)(=O)=O)nc2C1	Yeast life ext 97
Cn1nc(C(F)(F)F)c(CO)c1Sc1ccc(F)cc1	none (no result: Yeast growth inh, Yeast life ext, Insulin prom inh, Measles CPE)
CCCN(CCC)S(=O)(=O)c1ccc(C(=O)Nc2nc(-c3ccccc3)c(C(=O)OCC)s2)cc1	Measles CPE 50 (no result: Insulin prom inh)
Cc1c(Nc2cc(Cl)c3nonc3c2[N+](=O)[O-])c(=O)n(-c2ccccc2)n1C	Insulin prom inh 100.0 (no result: Yeast growth inh, Yeast life ext, Measles CPE)
Cc1c(-c2ccccc2)[n+](=O)c(-c2ccc(Cl)cc2)c(C)n1[O-]	none (no result: Yeast growth inh, Yeast life ext, Insulin prom inh, Measles CPE)
O=C(/C=C/Sc1ccccc1)c1ccccc1	none
CCSc1nnc(NC(=O)COc2cccc3ccccc23)s1	RAM inhibit 9.7
O=C(Nc1ccc(Cl)cc1)NC1CCCC1Cc1ccco1 (stereo not given)	RAM inhibit 8.8 (no result: Insulin prom inh)
COc1ccc(C2CC(C(F)(F)F)n3ncc(C(=O)NCC4CCCO4)c3N2)cc1OC (stereo not given)	Measles CPE 32.1 (no result: Insulin prom inh)
O=C1CN(C(=O)c2cc([N+](=O)[O-])ccc2Cl)C(c2ccc(F)cc2)c2cc(F)ccc2N1 (stereo not given)	none
Cc1ccc(C)c(S(=O)(=O)NCc2ccc(C(=O)N3CCCCCC3)cc2)c1	Insulin prom inh 76.9
Cc1cccc(OCC(=O)NNC(=O)c2cc3ccccc3oc2=O)c1	Measles CPE 43
Cc1ccc(OCc2nc(-c3cccs3)no2)c([N+](=O)[O-])c1	RAM inhibit 8.7 (no result: Yeast growth inh, Yeast life ext, Measles CPE)
CCN(c1cccc(C)c1)c1nc2ccsc2c(=O)s1	none
O=Nc1c2nc3ccccc3n(O)c-2c2ccccc12	Yeast growth inh 64.3 (no result: Insulin prom inh)
Cn1c(=O)c2nc(NCc3ccccc3)cnc2n(C)c1=O	none (no result: Insulin prom inh)
CC(C)N1C(=O)CSC1c1ccc(Br)cc1 (stereo not given)	none (no result: Yeast growth inh, Yeast life ext, Measles CPE)
